Compound activity (PubChem)
LMPTP block = LMPTP phosphatase inhibitors, primary screen, biochemical, fluorescence intensity, uHTS | Low molecular weight phosphotyrosine protein phosphatase (Homo sapiens), P24666 | recombinant LMPTP-A, OMFP fluorogenic substrate | inhibition, % at 20 µM | actives 0.22% (n = 360,000) | AID 651560, 2012;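 active means compounds that cut the enzyme signal by at least half of the control window in the single-dose screen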
Target sequence (P24666 whole entry, looked up): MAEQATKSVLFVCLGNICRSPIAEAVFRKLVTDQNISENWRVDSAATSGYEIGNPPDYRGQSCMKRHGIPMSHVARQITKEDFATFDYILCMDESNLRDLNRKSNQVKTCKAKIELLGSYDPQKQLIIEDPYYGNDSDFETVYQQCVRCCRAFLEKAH
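Material: LMPTP-A; amount: 0.625 nM enzyme; doses: single 20 µM dose; times: reaction 50 min, room temperature, dark; technique: fluorescence intensity of OMFP turnover product; benchmarks: no-enzyme and uninhibited controls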
Scp-1 inhibitor = Scp-1 phosphatase inhibitors, primary screen, biochemical, colorimetric, uHTS. actives 0.88% (n = 340,000). Carboxy-terminal domain RNA polymerase II polypeptide A small phosphatase 1 (Homo …. Recombinant Scp1, phosphopeptide, malachite green phosphate absorbance. inhibition, % at 20 µM;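 active means inhibition above about 50% at 20 µM, limit read from the data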
Target sequence (Q9GZU7 76-261 limits assumed): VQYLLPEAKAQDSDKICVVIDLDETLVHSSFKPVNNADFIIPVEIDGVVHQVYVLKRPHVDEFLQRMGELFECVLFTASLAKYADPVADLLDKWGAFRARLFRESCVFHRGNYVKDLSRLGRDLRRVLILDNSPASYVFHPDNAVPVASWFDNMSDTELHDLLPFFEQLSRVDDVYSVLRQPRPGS
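Material: truncated SCP-1 phosphatase (76-261aa) / Buffer or medium: 50 mM Tris acetate pH 5.5, 0.005% Tween-20, 10 mM MgCl2 / Compound dosing: one concentration, 20 µM, with 1.0% DMSO / Incubation: 45 min room-temperature reaction, 5 min colour, 30 min stabiliser / Detection: colorimetric free-phosphate detection, absorbance 630 nm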
NadD inh = inhibitors of S. aureus NadD, primary screen, biochemical, colorimetric, uHTS. purified NadD enzyme, colorimetric absorbance read-out. inhibition, % at 20 µM. actives 0.78% (n = 360,000); in the data active means inhibition above about 26%
STEP inh = STEP phosphatase inhibitors, primary screen, biochemical, fluorescence intensity, uHTS; inhibition, % at 20 µM; actives 0.25% (n = 360,000); recombinant STEP, OMFP fluorogenic substrate;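 active means inhibition at 20 µM, scaled per plate between control wells, above about 37%, limit read from the data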
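material = STEP tyrosine phosphatase | reagent = fluorogenic phosphatase substrate OMFP at 25 µM final | doses = single compound dose of 20 µM, 1% DMSO final | schedule = 20 min reaction, room temperature, in the dark | measured by = fluorescence, 480/540 nm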
rCAG RNA binder = binders of r(CAG) RNA repeats, primary screen, biochemical, fluorescence; inhibition, % at 3 µM; r(CAG) RNA repeat, TO-PRO-1 dye displacement fluorescence; actives 1.3% (n = 370,000);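 active means inhibition above the plate cutoff, the mean of all test compounds on that plate plus 3 SD, cut at about 35% in these data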;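 further: higher means more dye released from RNA so lower well fluorescence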
NadD inh conf = inhibitors of S. aureus NadD, confirmation, biochemical, colorimetric, single concentration. shares compounds with NadD inh. purified S. aureus NadD, colorimetric enzyme assay. actives 13% (n = 2,000). inhibition, % at 20 µM; in the data active means inhibition mostly above about 42%, no sharp cut-off; inactive means mostly below about 42%
rCAG bind conf = small molecules binding CAG repeat RNA – biochemical, fluorescence, confirmation; shares compounds with rCAG RNA binder; r(CAG) RNA repeat, TO-PRO-1 dye displacement fluorescence; inhibition, % at 3 µM; actives 70% (n = 4,300); AID 652065, 2013;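 active means inhibition above a per-plate cutoff, the mean inhibition of sample wells plus 3 SD, cut at about 35% in these data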;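 further: loss of TO-PRO-1 fluorescence as compound displaces dye from 1x1 AA loop RNA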
dCAG dye counter = displacement of TO-PRO-1 from CAG DNA duplex, counter-screen for rCAG RNA repeat binder project, biochemical, fluorescence, TO-PRO-1 dye, d(CAG) DNA oligo; d(CAG) DNA oligo TO-PRO-1 dye displacement; inhibition, % at 3 µM; shares compounds with rCAG RNA binder; actives 94% (n = 4,300);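 active means inhibition above its plate's cutoff, the mean test-well inhibition plus 3 SD, cut at about 4.8% in these data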;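 further: hits displace the dye from DNA and so lower well fluorescence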
dCAG dye DR = inhibitors of DNA CAG/GTC TO-PRO-1 complex, dose response, counter-screen for rCAG RNA repeat binder project, biochemical, fluorescence, TO-PRO-1 dye; shares compounds with rCAG RNA binder; DNA CAG/GTC duplex TO-PRO-1 dye displacement fluorescence; IC50, µM; actives 20% (n = 250); AID 686960, 2013; in the data active means IC50 below about 10 µM
A number is an active result; ! = not active in a repeat. Shown are actives, neighbours in structure and some others; about 2.6% of the full set was active somewhere.

What do the screens show for `CC(=O)Nc1cccc2cc(S(=O)(=O)O)ccc12`?
LMPTP block: inactive; NadD inh: inactive; STEP inh: inactive; rCAG RNA binder: inactive

What do the screens show for `CCCC(=O)Nc1nnc(SCC(=O)Nc2nc(C)cs2)s1`?
LMPTP block: inactive; Scp-1 inhibitor: inactive; NadD inh: inactive; STEP inh: inactive; rCAG RNA binder: inactive

How did N#Cc1c(SCC(=O)Nc2nc3ccc(Br)cc3s2)sc2c(O)cc(=O)[nH]c12 do in these assays?
LMPTP block: 53; Scp-1 inhibitor: 54; NadD inh: 41; STEP inh: inactive; rCAG RNA binder: 67; NadD inh conf: inactive; rCAG bind conf: 82; dCAG dye counter: 51

How did Cc1ccc([N+](=O)[O-])cc1S(=O)(=O)Nc1cccc(-c2ccc(N3CCCC3)nn2)c1 do in these assays?
LMPTP block: inactive; Scp-1 inhibitor: inactive; NadD inh: 44; STEP inh: inactive; rCAG RNA binder: inactive; NadD inh conf: 55

What do the screens show for `CC(C)CC(C(=O)Nc1oc(-c2ccco2)c(-c2ccco2)c1C#N)N1C(=O)c2ccccc2C1=O` (centres undefined)?
LMPTP block: inactive; Scp-1 inhibitor: inactive; NadD inh: 48; STEP inh: inactive; rCAG RNA binder: 78; NadD inh conf: 47; rCAG bind conf: 74; dCAG dye counter: 36

How did N#Cc1sc2nc(-c3cccs3)cc(-c3ccc(Cl)cc3)c2c1N do in these assays?
LMPTP block: inactive; Scp-1 inhibitor: inactive; NadD inh: inactive; STEP inh: inactive; rCAG RNA binder: inactive

How did Cc1nn(-c2ccccc2)c(Cl)c1/C=N/Nc1ccc(S(=O)(=O)Nc2ccccc2C(=O)O)cc1[N+](=O)[O-] do in these assays?
LMPTP block: inactive; Scp-1 inhibitor: inactive; NadD inh: inactive; STEP inh: inactive; rCAG RNA binder: 52; rCAG bind conf: 92; dCAG dye counter: 65

What do the screens show for `COC(=O)[C@]12C[C@H](CC(=O)N3CCC(c4ccccc4)CC3)C(=O)N(Cc3cccc4ccccc34)C1=C[C@H](C(C)(C)C)O[C@@H]2C`?
rCAG RNA binder: inactive

What do the screens show for `O=C(N/N=C/c1cccc(F)c1)c1cc(-c2ccco2)nc2ccccc12`?
LMPTP block: 56; Scp-1 inhibitor: 81; NadD inh: 52; STEP inh: inactive; rCAG RNA binder: 45; NadD inh conf: 81; rCAG bind conf: 41; dCAG dye counter: 26

How did C[C@H]1[C@@H]2C[C@@]3(O[C@H](c4ccccn4)N=C3C[C@@H]1c1ccccc1)N(Cc1ccncc1)C2=O do in these assays?
rCAG RNA binder: inactive

Results for CN(C)C(=O)C[C@H]1CC[C@H]2[C@H](COc3ccc(NC(=O)C4CC4)cc3C(=O)N2C)O1 ?
rCAG RNA binder: inactive

Results for O=S(=O)(/N=C(/Nc1ccc(Cl)c(S(=O)(=O)Nc2ccccc2Cl)c1)c1ccc(F)cc1)c1ccccc1 ?
LMPTP block: inactive; Scp-1 inhibitor: inactive; NadD inh: 41!; STEP inh: inactive; rCAG RNA binder: 66; NadD inh conf: 55; rCAG bind conf: 71; dCAG dye counter: 26; dCAG dye DR: inactive

How did N#C/C(=C(/O)CN1CCN(c2ccccc2F)CC1)c1nc(-c2ccccc2)cs1 do in these assays?
LMPTP block: inactive; Scp-1 inhibitor: inactive; NadD inh: 31; STEP inh: inactive; rCAG RNA binder: 58; NadD inh conf: inactive; rCAG bind conf: 49; dCAG dye counter: 16

What do the screens show for `COc1ccc(Cl)cc1NC(=O)C(C)OC(=O)c1ccc(NS(=O)(=O)c2ccc3[nH]c(=O)[nH]c3c2)cc1` (centres undefined)?
LMPTP block: inactive; Scp-1 inhibitor: inactive; NadD inh: 36; STEP inh: inactive; rCAG RNA binder: 39; NadD inh conf: inactive; rCAG bind conf: 49; dCAG dye counter: 17

What do the screens show for `O=S(=O)(Nc1cccc(-c2ccc(N3CCCCCC3)nn2)c1)c1ccccc1F`?
LMPTP block: inactive; Scp-1 inhibitor: inactive; NadD inh: inactive; STEP inh: inactive; rCAG RNA binder: inactive

Results for Cc1cc(C(c2ccc(C)o2)c2ccc(C)o2)c(O)c([N+](=O)[O-])c1 ?
LMPTP block: inactive; Scp-1 inhibitor: inactive; NadD inh: inactive; STEP inh: inactive; rCAG RNA binder: 54.1; rCAG bind conf: inactive; dCAG dye counter: 8.5

How did O=C(N/N=C/C=C\c1ccccc1[N+](=O)[O-])c1cccs1 do in these assays?
LMPTP block: inactive; Scp-1 inhibitor: inactive; NadD inh: inactive; STEP inh: inactive; rCAG RNA binder: inactive

How did COc1ccc(-c2csc(NC(=O)c3ccco3)n2)cc1 do in these assays?
LMPTP block: inactive; Scp-1 inhibitor: inactive; NadD inh: inactive; STEP inh: inactive; rCAG RNA binder: inactive

How did CCN(CC)C(=O)c1sc2nc(-c3cccs3)cc(-c3cccs3)c2c1N do in these assays?
LMPTP block: inactive; Scp-1 inhibitor: inactive; NadD inh: 73; STEP inh: inactive; rCAG RNA binder: inactive; NadD inh conf: inactive

Results for O=[N+]([O-])c1cccc(-c2cc(-c3cc(Br)ccc3O)[nH]n2)c1 ?
LMPTP block: inactive; Scp-1 inhibitor: inactive; NadD inh: 38; STEP inh: inactive; rCAG RNA binder: 37; NadD inh conf: inactive; rCAG bind conf: inactive; dCAG dye counter: 16

How did CN(C)S(=O)(=O)c1cc(C(=O)O)c(NC2CCCCC2)cc1Cl do in these assays?
LMPTP block: inactive; Scp-1 inhibitor: inactive; NadD inh: inactive; STEP inh: inactive; rCAG RNA binder: 45; rCAG bind conf: inactive; dCAG dye counter: 6.2
